Measured values taken from ChEMBL document CHEMBL2331537, “Effective inhibition of acid and neutral ceramidases by novel B-13 and LCL-464 analogues” (Bioorg Med Chem, 2013).
The source made the active and inactive calls. No cut-off for these calls is given here.

Experiments:
[1] = target: T1, Acid ceramidase (Homo sapiens) (UniProt Q13510); test: Inhibition of human recombinant acid ceramidase using Acyl-NBD-C12-cer as substrate at 80 uM after 8 hrs by fluorescence assay
T1 sequence (whole entry): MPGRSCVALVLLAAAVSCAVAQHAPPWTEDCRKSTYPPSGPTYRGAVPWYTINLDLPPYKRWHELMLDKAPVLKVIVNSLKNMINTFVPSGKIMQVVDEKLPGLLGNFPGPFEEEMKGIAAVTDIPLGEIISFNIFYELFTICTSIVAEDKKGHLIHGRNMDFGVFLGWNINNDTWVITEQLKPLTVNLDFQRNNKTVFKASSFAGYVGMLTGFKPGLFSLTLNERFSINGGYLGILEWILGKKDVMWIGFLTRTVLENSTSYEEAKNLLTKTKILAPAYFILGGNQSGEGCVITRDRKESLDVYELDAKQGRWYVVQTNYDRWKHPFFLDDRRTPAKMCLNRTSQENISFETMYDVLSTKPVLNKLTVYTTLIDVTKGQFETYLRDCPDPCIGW
How it was run: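 Recombinant human enzyme (60 total protein) was in 200 mM sodium acetate pH 4.5, 200 mM NaCl, 0.1% Triton X-100, DMSO <5% v/v. Final substrate was 15 and inhibitor 80, incubated 8 h at 37 °C. Reactions were quenched with chloroform/methanol 2:1 and NBD-fatty acid separated by TLC. Imaging used ex 430/em 550 nm; % hydrolysis versus no-inhibitor control, mean SD, three experiments.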

[2] = target: Neutral ceramidase (Homo sapiens) (UniProt Q9NR71); test: Inhibition of human recombinant neutral ceramidase using Acyl-NBD-C12-cer as substrate at 80 uM after 2 hrs by fluorescence assay
How it was run: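 Recombinant human enzyme at 25 ng/mL final was in 200 mM sodium acetate pH 7.0, 200 mM NaCl, 0.1% Triton X-100. Final substrate was 15 and inhibitor 80, incubated 2 h at 37 °C. Reactions were chloroform/methanol quenched and cleaved/uncleaved NBD substrate resolved by TLC with fluorescence imaging. Values are % of no-inhibitor control, mean SD, three experiments.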

MDA-MB-231 [3] = test: Elevation of total ceramide level in human MDA-MB-231 cells at 25 uM after 24 hrs by LC-MS/MS analysis relative to control; type: functional
How it was run: (§1)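 MDA-MB-231 cells were exposed to inhibitor for 24 h at 37 °C at the concentration given in each line. Lipids were extracted by modified Bligh & Dyer with 20 pmol C17-ceramide as internal standard. Analysis was positive-mode LC–MS/MS on a C18 column, isocratic acetonitrile/2-propanol 3:2 with 1% formic acid. Values are mean SD of three independent experiments versus control.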

MDA-MB-231 [4] = test: Elevation of total ceramide level in human MDA-MB-231 cells at 50 uM after 24 hrs by LC-MS/MS analysis relative to control; type: functional; how it was run: as §1
MDA-MB-231 [5] = test: Induction of apoptosis in human MDA-MB-231 cells assessed as increase in cytoplasmic histone-associated DNA fragment level after 24 hrs by ELISA; type: functional, cell-based; settings: MDA-MB-231, 24 h
How it was run: (§2)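 Cells were seeded for 24 h, then treated 24 h in DMEM with compound or DMSO vehicle. Cytoplasmic histone-associated DNA fragments were measured photometrically by Cell Death Detection ELISA Plus, following the kit protocol. Values are % of control (mean S.D., n = 3); dose–response is read as optical density.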

MDA-MB-231 [6] = test: Induction of apoptosis in human MDA-MB-231 cells assessed as increase in cytoplasmic histone-associated DNA fragment level at 25 to 50 uM after 24 hrs by ELISA relative to control; type: functional; how it was run: as §2
Alkaline ceramidase 2 = Alkaline ceramidase 2 (Homo sapiens, UniProt Q5QJU3); test: Inhibition of alkaline ceramidase 2 in human HL-60 cells using 3H]C16-ceramide as substrate after 1 hr by liquid scintillation counting analysis; type: cell-based
MDA-MB-231 [7] = test: Elevation of C24-ceramide level in human MDA-MB-231 cells at 25 uM by LC-MS/MS analysis; type: functional, cell-based; how it was run: as §1
HL-60 = test: Cytotoxicity against human HL60 cells assessed as growth inhibition by trypan blue dye exclusion assay
MDA-MB-231 [8] = test: Elevation of C18-ceramide level in human MDA-MB-231 cells at 25 uM by LC-MS/MS analysis; type: functional, cell-based; how it was run: as §1
MDA-MB-231 [9] = test: Elevation of C16-ceramide level in human MDA-MB-231 cells at 25 uM by LC-MS/MS analysis; type: functional, cell-based; how it was run: as §1
MDA-MB-231 [10] = test: Elevation of C16-ceramide level in human MDA-MB-231 cells at 50 uM by LC-MS/MS analysis; type: functional, cell-based; how it was run: as §1
MDA-MB-231 [11] = test: Elevation of C24-ceramide level in human MDA-MB-231 cells at 50 uM by LC-MS/MS analysis; type: functional, cell-based; how it was run: as §1
MDA-MB-231 [12] = test: Elevation of C18-ceramide level in human MDA-MB-231 cells at 50 uM by LC-MS/MS analysis; type: functional, cell-based; how it was run: as §1

Neutral ceramidase (Homo sapiens), sequence (Q9NR71 whole entry): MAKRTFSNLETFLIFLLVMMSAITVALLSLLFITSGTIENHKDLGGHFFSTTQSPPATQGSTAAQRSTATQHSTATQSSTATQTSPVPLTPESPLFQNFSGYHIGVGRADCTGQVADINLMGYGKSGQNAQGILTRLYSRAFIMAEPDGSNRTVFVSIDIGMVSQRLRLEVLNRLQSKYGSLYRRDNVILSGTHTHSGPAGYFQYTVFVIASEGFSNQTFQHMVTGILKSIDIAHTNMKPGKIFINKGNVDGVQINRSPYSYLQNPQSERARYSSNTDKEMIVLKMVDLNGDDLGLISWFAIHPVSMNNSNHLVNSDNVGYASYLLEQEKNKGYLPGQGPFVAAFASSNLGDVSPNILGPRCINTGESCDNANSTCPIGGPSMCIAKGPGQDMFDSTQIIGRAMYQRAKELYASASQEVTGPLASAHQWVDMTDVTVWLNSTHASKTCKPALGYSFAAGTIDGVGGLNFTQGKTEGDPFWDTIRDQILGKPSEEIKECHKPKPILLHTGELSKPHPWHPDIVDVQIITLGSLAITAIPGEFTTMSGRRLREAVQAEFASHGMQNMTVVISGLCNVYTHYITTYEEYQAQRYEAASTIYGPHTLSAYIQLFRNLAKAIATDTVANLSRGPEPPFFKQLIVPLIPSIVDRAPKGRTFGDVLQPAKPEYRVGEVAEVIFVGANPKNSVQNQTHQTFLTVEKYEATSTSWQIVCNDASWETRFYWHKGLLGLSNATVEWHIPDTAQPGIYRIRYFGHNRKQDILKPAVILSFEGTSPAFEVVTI

inhibition [1] | inhibition [2] | Structure (SMILES) | Activity (MDA-MB-231 [4]) | also measured
Active | inactive | CCCCCCCCCCCCCC(=O)N[C@H](C(=O)O)[C@H](O)c1ccc([N+](=O)[O-])cc1 | 150% | Activity (MDA-MB-231 [3]): 150%
Active | Active | CCCCCCCCCCCCCC(=O)N[C@H](CO)[C@H](O)c1ccc(N)cc1 | 300% | EC50 (MDA-MB-231 [5]): 59 µM; Activity (MDA-MB-231 [3]): 300%; fold change (FC) (MDA-MB-231 [6]): 3
Active | 30% | CN(C)CCCCCCCCCCCC(=O)N[C@H](CO)[C@H](O)c1ccc([N+](=O)[O-])cc1 | >=150% | 
Active |  | CCCCCCCCCCCCCC(=O)N[C@H](CO)[C@H](O)c1ccc([N+](=O)[O-])cc1 | 350% | Activity (MDA-MB-231 [7]): inactive; IC50 (HL-60): 1500 nM; Activity (MDA-MB-231 [8]): inactive; Activity (MDA-MB-231 [9]): inactive; Activity (MDA-MB-231 [10]): Active; Activity (MDA-MB-231 [11]): Active; Activity (MDA-MB-231 [12]): Active; Activity (MDA-MB-231 [3]): 150%

Continued, compound first:

Structure (SMILES) | inhibition [1] | inhibition [2] | Activity (MDA-MB-231 [4]) | also measured
CCCCCCCCCCCCCC(=O)N[C@H](C)[C@@H](O)c1ccccc1 | 60% | 8% |  | IC50 (Alkaline ceramidase 2): 1000 nM
CCCCCCCCCCCCCC(=O)NCC(O)c1ccccc1 (racemic) |  |  | >=150% | 
CN(C)CCCCCCCCCCCC(=O)NCC(O)c1cccnc1 (racemic) | inactive | inactive | < 150% | 
CN(C)CCCCCCCCCCCC(=O)NCC(O)c1ccccc1 (racemic) |  |  | >=150% | 
CN(C)CCCCCCCCCCCC(=O)NCC(O)c1ccncc1 (racemic) | inactive | inactive | >=150% | 
CCCCCCCCCCCCCC(=O)N[C@H](CO)C(=O)c1ccc([N+](=O)[O-])cc1 | Active | Active |  | 
C[C@@H](NC(=O)CCCCCCCCCCCN(C)C)[C@@H](O)c1ccccc1 |  |  | >=150% | 
